Fewer inactive variants are shown than the library holds.
B1: tRNA (parent)
chain: GUUCCGUUGGCGUAAUGGUAACGCGUCUCCCUCCUAAGGAGAAGACUGCGGGUUCGAGUCCCGUACGGAACG

Variants of: B1
Test: yeast fitness relative to wild type (ratio to wild type); higher = fitter; tRNA-Arg(CCU), competitive growth, 37 C, YPD
Method in brief: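 Gene amplicons from the start population and from each of six end populations were read by 100-nucleotide paired-end sequencing. Those end populations came from pooled Saccharomyces cerevisiae strains carrying tRNA-Arg(CCU) gene variants at the native locus, competed in YPD at 37°C for 24 hours. Fitness relative to wild type was worked out from changes in genotype frequencies. Genotypes needed ≥ 100 starting reads, and estimates < 0.5 were set to 0.5.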

| Variant | yeast fitness |
| --- | --- |
| C27G C31G A69U | ≤ 0.5 |
| C27G C31G C61G A69U | 0.55 |
| C27G C31G U53A G56A G63A | 0.534 |
| C27G C31G U54G A70C | ≤ 0.5 |
| C27G C31G U59A | ≤ 0.5 |
| C27G C31G U59C | 0.604 |
| C27G C31U | 0.772 |
| C27G C31U A37G G58C | ≤ 0.5 |
| C27G C31U A42G U53C | ≤ 0.5 |
| C27G C31U A65U A70U | ≤ 0.5 |
| C27G C31U C46G G51C | ≤ 0.5 |
| C27G C31U C49G G58C | ≤ 0.5 |
| C27G C31U C60A | 0.602 |
| C27G C31U G68A | ≤ 0.5 |
| C27G C31U U53C | 0.573 |
| C27G C31U U53C C66A | ≤ 0.5 |
| C27G C33A | 0.593 |
| C27G C33A A65U | ≤ 0.5 |
| C27G C33A G48A G51C | ≤ 0.5 |
| C27G C33A U47A | ≤ 0.5 |
| C27G C33G | 0.524 |

| Variant | yeast fitness |
| --- | --- |
| C27G C33G C55A | ≤ 0.5 |
| C27G C33G G39A C46U C60G | ≤ 0.5 |
| C27G C33G G39A C46U C61U A69U | 0.585 |
| C27G C33G G41A A65C | ≤ 0.5 |
| C27G C33G G51C C60U C61U | ≤ 0.5 |
| C27G C33U A40G C49U A69C | 0.703 |
| C27G C33U A45U | 0.568 |
| C27G C33U A69C | 0.544 |
| C27G C33U G44C C49U | ≤ 0.5 |
| C27G C34A A40G | 0.644 |
| C27G C34A C46G C55A | ≤ 0.5 |
| C27G C34A C60A | 0.551 |
| C27G C34A G68C | ≤ 0.5 |
| C27G C34G | ≤ 0.5 |
| C27G C34G A57G G67C A69U | ≤ 0.5 |
| C27G C34G C46U | 0.65 |
| C27G C34G C55G U59C C60U G67U | ≤ 0.5 |
| C27G C34G U54A A70U | ≤ 0.5 |
| C27G C46A C49G | 0.704 |
| C27G C46A G51A | 0.525 |
| C27G C46G A65G | 0.631 |

| Variant | yeast fitness |
| --- | --- |
| C27G C46G U53G G58C C61A | ≤ 0.5 |
| C27G C46G U53G G58C G68A | ≤ 0.5 |
| C27G C46U A69C | 0.735 |
| C27G C46U A70C | 0.729 |
| C27G C46U A70G | 0.727 |
| C27G C46U C60U | 0.626 |
| C27G C46U C60U A69U | ≤ 0.5 |
| C27G C46U C61G G68U | ≤ 0.5 |
| C27G C46U C62U G68C | ≤ 0.5 |
| C27G C46U G50A | 0.599 |
| C27G C46U G50A C66U | ≤ 0.5 |
| C27G C46U G51A | 0.633 |
| C27G C46U U54C | 0.738 |
| C27G C49A A57U | ≤ 0.5 |
| C27G C49A G58C | ≤ 0.5 |
| C27G C49G | 0.621 |
| C27G C49U | 0.614 |
| C27G C49U A65U | ≤ 0.5 |
| C27G C49U A65U A70G | ≤ 0.5 |
| C27G C49U C60A | ≤ 0.5 |
| C27G C49U C62U A65U | ≤ 0.5 |

| Variant | yeast fitness |
| --- | --- |
| C27G C49U U54G | ≤ 0.5 |
| C27G C55A A70U | ≤ 0.5 |
| C27G C55A C66U | 0.545 |
| C27G C55G | ≤ 0.5 |
| C27G C55G A70U | 0.617 |
| C27G C55U | ≤ 0.5 |
| C27G C55U G67C | ≤ 0.5 |
| C27G C61A | 0.582 |
| C27G C61G | 0.554 |
| C27G C62A | 0.516 |
| C27G C62G | 0.695 |
| C27G C66A | ≤ 0.5 |
| C27G C66G | 0.579 |
| C27G C66U | 0.621 |
| C27G G38A | 0.745 |
| C27G G38A G67U | ≤ 0.5 |
| C27G G38C C55U | ≤ 0.5 |
| C27G G39A C46U A70G | ≤ 0.5 |
| C27G G39A C46U C66U | ≤ 0.5 |
| C27G G39A C46U G67A | 0.581 |
| C27G G39A C46U G68A | ≤ 0.5 |
